Source: ChEMBL document CHEMBL4513216, “Probing the Open Global Health Chemical Diversity Library for Multistage-Active Starting Points for Next-Generation Antimalarials” (ACS Infect Dis, 2020)

Assay: Toxicity liver stage against HepG2, at 10uM
Type: cell-based
Design: test concentration 10 uM, cell line HepG2-A16-CD81EGFP
Conditions: human, HepG2-A16-CD81EGFP cells; read-out: INHIBITION
In short: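 Uninfected HepG2-A16-CD81EGFP cells, 3 × 10^3 per well, 1536-well, plated on prespotted compound at 10 μM final, parasite-free screening media added to match infected plates; puromycin 10 μM positive, DMSO 0.5% negative; run in parallel with 48 h PbLuc assay at 37 °C, 5% CO2; viability by CellTiter-Glo luminescence, normalized to controls.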

Row | SMILES | cytotoxicity at 10 µM
1 | Cc1ccccc1C(=O)NC(C)CN1CCOC1=O (stereo not given) | 4.33%
2 | CN(C)CCCNCC1CCOC(C)(C)C1 (stereo not given) | -8.02%
3 | CO[C@@H]1CN(c2ccccc2)S(=O)(=O)[C@@]12CCN(S(C)(=O)=O)C2 | 2.21%
4 | Cc1c(OCC(=O)NCc2ccccc2Cl)c(=O)ccn1C | -40.5%
5 | CCOC(=O)Cc1csc(NC(=O)c2cc(=O)c(OC)c[nH]2)n1 | -43.8%
6 | COc1ccccc1C1SCC(=O)Nc2c1c(=O)[nH]n2C1CCOCC1 (stereo not given) | -5.43%
7 | COc1cn(CC(=O)N2CCN(c3ccc(F)cc3)CC2)c(C)cc1=O | 2.29%
8 | COCCCNC(=O)C1CN(C(=O)c2cnccn2)C1 | 0.722%
9 | O=C(Nc1nc2c(s1)CN(S(=O)(=O)C1CC1)CC2)c1ccccn1 | -5.46%
10 | CCC(C)N1CCc2c(C(=O)N3CCOCC3)n[nH]c2C1 (stereo not given) | 1.88%
11 | COCCNC(=O)c1ccnn1-c1ccc2ccccn12 | 8.28%
12 | COc1cccc(-c2cnc3n2CCC32CCN(S(C)(=O)=O)CC2)c1 | -2.2%
13 | Cn1cc(CN2CCCn3cnc(COCc4ccco4)c3C2)cn1 | 7.61%
14 | Cc1ccn(CC(=O)Nc2cc(-c3ccncc3)[nH]n2)n1 | -14.8%
15 | Cc1nc(-c2ccccc2)sc1CNC(=O)c1ccc(=O)n(C)c1 | -6.09%
16 | O=C(Nc1cccnc1N1CCSCC1)c1ccc2c(c1)CCO2 | -0.678%
17 | COc1ccc(C(C)NCc2nnc(C)s2)cc1F (stereo not given) | -19.8%
18 | COC(=O)C1CN(Cc2ccc(-c3ccncc3)cc2F)C[C@@H](C)O1 (stereo not given in full) | 1.63%
19 | Cc1nc(CNC(C)c2cccc(S(=O)(=O)N(C)C)c2)no1 (stereo not given) | 0.956%
20 | CCOc1cncc(N2CCN(c3ccccc3O)CC2)n1 | 25.7%
21 | CC(C)(C)c1cnc(CN2CCC(CO)CC2)o1 | -5.6%
22 | CN1CCN(C(=O)C2SCCc3sccc32)CC1 (stereo not given) | -12.6%
23 | CN(CCOc1cccc(CNS(C)(=O)=O)c1)C1CCOCC1 | 2.37%
24 | CC(C)NC(=O)CCNC(=O)c1cc(Br)cn1C(C)C | 4.33%
25 | NC(=O)c1ccc(N2CCCCC2)c(NC(=O)c2ccc(Br)cc2)c1 | 11.1%
26 | Fc1ccc(CN2CCOC(Cn3cncn3)C2)c2ncccc12 (stereo not given) | 0.219%
27 | Cc1cc(C)n(C2CN(CC(=O)N(C)Cc3ccco3)C2)n1 | -4.42%

Row | SMILES | cytotoxicity at 10 µM
28 | CNc1cc(N2CCCC2CNCc2cccc(C(N)=O)c2)ncn1 (stereo not given) | -7.72%
29 | Cc1nc(C)n(C2CCCN(C(=O)Cc3ccc4c(c3)CCC4)C2)n1 (stereo not given) | -10.3%
30 | CSc1ccc(NC(=O)Cc2cccc(O)c2)nc1 | -4.3%
31 | CN(C(=O)c1ccco1)C1CCC(NC(=O)OC(C)(C)C)CC1 (stereo not given) | 8.12%
32 | Clc1ccc(-c2cnc(CNC3CCc4ncnn4C3)o2)cc1 (stereo not given) | -4.36%
33 | N#Cc1c(Cl)nsc1N1CCN(CC2CC2)CC1 | 28.5%
34 | Cc1cnn(CCNCc2c(C)nn(Cc3ccccc3)c2C)c1 | -3.46%
35 | CC(C)CN(CC(O)c1ccc(F)cc1)C(=O)c1cc[nH]n1 (stereo not given) | -5.71%
36 | Cc1nc(C(C)C)sc1C(=O)NS(=O)(=O)c1ccc(C#N)cc1 | -6.94%
37 | COc1cc(N2CC[C@@H]3OCCN(C)[C@H]3CC2)ncn1 | -96.6%
38 | CC(C)n1nc(CN2CCCC2=O)c2c1CN(C(=O)c1ccco1)C2 | 5.35%
39 | O=C(c1ccoc1)N1CCO[C@@H]2CNC[C@@H]21 | -99.9%
40 | O=C(c1ccno1)N1CC[C@@H]2CN(C3CCOCC3)CCO[C@@H]2C1 | -102%
41 | O=C(Cc1ccsc1)N1C[C@@H]2COC[C@]2(COc2cccnc2)C1 | -99.3%
42 | COc1cccc(OC)c1-c1ccnc2cc(CC(=O)NC3CC3)nn12 | -2.67%
43 | CCNc1nc(-c2cccnc2)c(-c2ccnc(N3CCOCC3)n2)s1 | -10.1%
44 | CCc1cc(N2CCCC(CC)(C(=O)O)C2)nc(N2CCOCC2)n1 (stereo not given) | 0.701%
45 | CCOc1cc(CNCc2nc(C)cc(=O)[nH]2)c(Cl)cc1OC(C)C | -7.83%
46 | O=C1N(CCCc2ccccc2)CCCC1(O)CNCC1CCCCC1 (stereo not given) | -0.106%
47 | CCc1ncc2c(n1)CN(C(=O)c1c(C)[nH]c(C(C)=O)c1C)C2 | -45.9%
48 | COCCn1cnnc1Cn1ccnc1-c1ccsc1 | 8.61%
49 | Cc1noc(C)c1-c1n[nH]c2c1CN(S(=O)(=O)c1ccsc1)CC2 | 5.6%
50 | CCOc1ccc(CNCc2cccnc2N(C)C)cc1 | -6.5%
51 | Cc1cc(C(=O)N2CCC(CCn3cccn3)CC2)c(C)o1 | -5.27%
52 | CC(C)[C@@H]1CN(C(=O)C2(c3ccccc3)CCN(C)CC2)C[C@H]1N(C)C | -32%
53 | Cc1cc(C)n(Cc2cc(C(=O)N3CCCC3c3ccccn3)n[nH]2)n1 (stereo not given) | 0.739%
54 | Cc1ccc(C2(CN3CCN(c4ncccn4)CC3)CCNCC2)nc1 | -10.1%

Row | SMILES | cytotoxicity at 10 µM
55 | Cc1cc2nc(C(C)C)cc(NCCc3cccn3C)n2n1 | 0.407%
56 | CCOCC(C)(C)NC(=O)Nc1cc(F)ccc1OC | -3.12%
57 | Cc1ccsc1C(=O)NCc1ccnc(OCC(F)(F)F)c1 | -6.19%
58 | CC(NC(=O)NCCOc1ccc(Cl)cc1)c1nncn1C (stereo not given) | -8.47%
59 | CC(O)CNC(=O)NCc1ccc(N2CCNC(=O)C2)cc1 (stereo not given) | -7.23%
60 | CCC(CNC(=O)Nc1cnn(CC)c1)N1CCCC1 (stereo not given) | -1.47%
61 | CN1CCOC(CNCCc2ccccn2)C1 (stereo not given) | -4.77%
62 | Cc1nc(C)n(CC2CCCN2Cc2nc3ccccc3nc2C)n1 (stereo not given) | 6.21%
63 | Cc1ccc(-c2nc(CN3CCC(C(=O)N(C)C)CC3)cs2)o1 | 1.32%
64 | CC(=O)Nc1nc(CN2CCCC2Cn2cc(C)cn2)cs1 (stereo not given) | 3.22%
65 | CC(C)C(=O)N1CCC2(CC1)NC(=O)c1ccccc12 | -0.787%
66 | CC(C)CNC(=O)N1CCC2(CC1)OC(C(N)=O)Cn1ccnc12 (stereo not given) | -103%
67 | CO[C@@H]1CCN(S(=O)(=O)c2cn(C)cn2)[C@H]1Cc1ccncc1 | 4.05%
68 | CC(=O)N1[C@@H](C(=O)NCC2CC2)C[C@@H]2CN(Cc3nccs3)C[C@@H]21 | 1.7%
69 | Cn1cccc1CN1CCC2(CC1)CCN(C(=O)c1cnccn1)CC2 | -147%
70 | O=C([C@H]1CN(Cc2ccoc2)C[C@H]2OCC[C@@H]12)N1CCCCO1 | 7.86%
71 | O=C1N(Cc2ccncc2)CCC12CCCN(c1ncc(F)cn1)C2 (stereo not given) | -7.38%
72 | CC(C)C(=O)N1CCc2onc(C(=O)NCCN(C)C)c2C1 | 5.56%
73 | CN(C)C(=O)COCc1nnc2n1CCN(Cc1ccsc1)C2 | 7.16%
74 | CC1CCN(C(=O)[C@H]2CC[C@@H]3[C@@H](CCN3Cc3nccs3)O2)CC1 | 4.62%
75 | Cc1ccc(N2CCC3(CN(CCO)CCC3(F)F)C2)nn1 (stereo not given) | 7.28%
76 | CC1N(c2cnn(C)c2)C(=O)COC12CCN(c1ccccn1)CC2 (stereo not given) | -5.31%
77 | COCCN1C[C@@H]2[C@@H](OC)CCN(C(=O)Cc3ccsc3)[C@@H]2C1 | 7.68%
78 | CN(Cc1cccs1)C1CCC[C@@H]2CN(C(N)=O)C[C@H]12 (stereo not given in full) | 18.6%
79 | O=C(Cc1cccc(F)c1)N1CCN2C[C@H](Oc3cncnc3)C[C@H]2C1 | 6.1%
80 | O=C(CC1[C@H]2CN(C(=O)Cc3ccccn3)C[C@@H]12)Nc1cccnc1 (stereo not given in full) | 10.1%
